Activity calls are given as the source filed them. No cut-off for these calls is given here.
How the values were obtained:
[1] = target: T1, Zinc finger protein GLI1 (Mus musculus) (UniProt P47806); experiment: Inhibition of GLI1 transcriptional activity in HH-responsive mouse NIH3T3 cells assessed as reduction in GLI1 protein expression at 5 uM incubated for 48 hrs in presence of SAG by Western blot analysis; format: cell-based
T1 sequence (whole entry): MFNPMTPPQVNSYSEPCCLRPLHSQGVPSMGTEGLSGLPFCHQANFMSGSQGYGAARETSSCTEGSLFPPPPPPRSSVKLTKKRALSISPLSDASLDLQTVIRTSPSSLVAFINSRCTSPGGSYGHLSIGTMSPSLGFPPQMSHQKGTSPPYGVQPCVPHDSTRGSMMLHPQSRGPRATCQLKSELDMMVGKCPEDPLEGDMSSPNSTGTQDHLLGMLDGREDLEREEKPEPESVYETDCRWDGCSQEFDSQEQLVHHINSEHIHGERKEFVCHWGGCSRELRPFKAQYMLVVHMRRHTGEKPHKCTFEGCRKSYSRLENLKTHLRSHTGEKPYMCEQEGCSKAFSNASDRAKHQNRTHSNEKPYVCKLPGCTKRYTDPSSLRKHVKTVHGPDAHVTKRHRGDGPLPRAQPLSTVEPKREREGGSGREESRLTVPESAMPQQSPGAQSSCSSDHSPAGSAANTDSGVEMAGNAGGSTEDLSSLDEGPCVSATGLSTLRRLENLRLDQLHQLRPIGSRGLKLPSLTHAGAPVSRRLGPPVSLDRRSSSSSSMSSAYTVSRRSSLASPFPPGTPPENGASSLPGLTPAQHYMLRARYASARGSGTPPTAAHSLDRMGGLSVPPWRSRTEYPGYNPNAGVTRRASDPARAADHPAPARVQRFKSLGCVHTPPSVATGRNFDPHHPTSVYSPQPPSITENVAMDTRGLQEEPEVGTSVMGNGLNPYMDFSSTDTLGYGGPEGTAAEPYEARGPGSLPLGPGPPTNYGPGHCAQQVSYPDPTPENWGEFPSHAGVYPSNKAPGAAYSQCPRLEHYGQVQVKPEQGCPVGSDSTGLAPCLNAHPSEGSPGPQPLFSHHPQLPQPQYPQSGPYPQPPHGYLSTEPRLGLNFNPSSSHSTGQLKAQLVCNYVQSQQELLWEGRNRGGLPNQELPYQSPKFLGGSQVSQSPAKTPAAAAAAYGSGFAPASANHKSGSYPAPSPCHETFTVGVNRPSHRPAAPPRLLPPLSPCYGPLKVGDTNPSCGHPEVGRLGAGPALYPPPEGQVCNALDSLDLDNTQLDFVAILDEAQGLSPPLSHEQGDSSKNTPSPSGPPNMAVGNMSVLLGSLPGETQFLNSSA
In short: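 Murine NIH3T3 cells given 100 nM SAG plus compound (5 μM) or DMSO for 48 h. Endogenous GLI1 protein measured by Western blot with HSP90 as loading control, band quantified against SAG-treated cells.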

Daoy = experiment: Antiproliferative activity against human DaOY cells assessed as reduction in cell viability incubated for 72 hrs by trypan blue or crystal violet staining based assay; format: functional
A-375 [2] = experiment: Antiproliferative activity against human A375 cells assessed as reduction in cell viability incubated for 72 hrs by trypan blue or crystal violet staining based assay; format: functional
MCF-10A = experiment: Cytotoxicity against human MCF10A cells assessed as reduction in cell viability incubated for 72 hrs by trypan blue or crystal violet staining based assay
[3] = target: T2, Zinc finger protein GLI1 (Homo sapiens) (UniProt P08151); experiment: Inhibition of GLI1 transcriptional activity in human A375 cells assessed as downregulation of GLI2 mRNA expression at 5 uM incubated for 48 hrs by qPCR analysis; format: cell-based; conditions: A-375
T2 sequence (whole entry): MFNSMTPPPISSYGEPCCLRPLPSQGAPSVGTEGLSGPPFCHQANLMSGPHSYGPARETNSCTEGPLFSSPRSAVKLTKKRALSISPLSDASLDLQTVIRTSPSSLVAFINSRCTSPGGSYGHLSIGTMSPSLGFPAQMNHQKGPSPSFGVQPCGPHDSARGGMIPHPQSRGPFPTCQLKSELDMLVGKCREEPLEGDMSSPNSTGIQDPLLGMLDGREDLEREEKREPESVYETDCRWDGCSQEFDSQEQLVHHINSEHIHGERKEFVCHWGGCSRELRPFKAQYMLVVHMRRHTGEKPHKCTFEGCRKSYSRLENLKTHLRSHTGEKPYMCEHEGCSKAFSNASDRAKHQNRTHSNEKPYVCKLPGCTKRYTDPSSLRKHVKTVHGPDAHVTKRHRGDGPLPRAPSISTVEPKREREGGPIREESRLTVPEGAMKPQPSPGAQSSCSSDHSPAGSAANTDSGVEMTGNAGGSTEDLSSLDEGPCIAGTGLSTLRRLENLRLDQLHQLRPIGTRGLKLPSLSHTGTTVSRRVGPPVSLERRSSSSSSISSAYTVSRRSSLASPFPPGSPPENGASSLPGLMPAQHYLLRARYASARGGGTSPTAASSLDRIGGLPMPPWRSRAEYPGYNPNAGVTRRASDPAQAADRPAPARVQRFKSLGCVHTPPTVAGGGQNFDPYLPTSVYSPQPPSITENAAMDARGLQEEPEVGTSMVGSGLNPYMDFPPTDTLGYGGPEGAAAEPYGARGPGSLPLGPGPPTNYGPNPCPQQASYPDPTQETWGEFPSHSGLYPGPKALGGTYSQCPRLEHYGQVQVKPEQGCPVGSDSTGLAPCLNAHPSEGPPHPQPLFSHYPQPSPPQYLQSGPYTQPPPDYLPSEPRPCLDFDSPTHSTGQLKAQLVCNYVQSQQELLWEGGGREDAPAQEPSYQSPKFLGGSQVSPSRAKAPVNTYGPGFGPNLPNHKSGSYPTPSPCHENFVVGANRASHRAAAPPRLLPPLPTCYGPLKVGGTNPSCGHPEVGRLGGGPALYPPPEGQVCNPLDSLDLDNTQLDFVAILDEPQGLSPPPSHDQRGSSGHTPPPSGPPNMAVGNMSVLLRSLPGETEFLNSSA
In short: (§1)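 A375 cells treated with compound (5 μM) or DMSO for 48 h. mRNA measured by qPCR as gene/(mean of HPRT and EIF2α) ratio, DMSO control set to 1. Mean ± SD.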

A-375 [4] = experiment: Antiproliferative activity against human A375 cells transfected with lentivrus-encoding shRNA against GLI1 assessed as reduction in cell viability incubated for 72 hrs by trypan blue or crystal violet staining based assay; format: functional
In short: (§2)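 A375 melanoma cells transduced with control lentivirus (LV-c), LV-shGLI1 or LV-shGLI2, with knockdown checked by Western blot (HSP90 loading control). Cells treated with DMSO or compound at the indicated doses for 72 h, then viability read. Values are mean ± SD of at least three independent experiments.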

[5] = target: T1, Zinc finger protein GLI1 (Mus musculus); experiment: Inhibition of GLI1 transcriptional activity in HH-responsive mouse NIH3T3 cells assessed as reduction in SAG-induced luciferase activity at 5 uM incubated for 48 hrs by luciferase reporter gene assay relative to control; format: cell-based
In short: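 HH-responsive NIH3T3 cells carrying a GLI-dependent firefly luciferase reporter with renilla control, treated 48 h with 100 nM SAG plus compound (5 μM). Firefly/renilla ratio normalised to SAG-only cells set at 100%, reported as percent inhibition.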

A-375 [6] = experiment: Antiproliferative activity against human A375 cells transfected with lentivrus-encoding shRNA against GLI2 assessed as reduction in cell viability incubated for 72 hrs by trypan blue or crystal violet staining based assay; format: functional; in short: as §2
[7] = target: T2, Zinc finger protein GLI1 (Homo sapiens); experiment: Inhibition of GLI1 transcriptional activity in human A375 cells assessed as downregulation of GLI1 mRNA expression at 5 uM incubated for 48 hrs by qPCR analysis; format: cell-based; conditions: A-375; in short: as §1
[8] = target: T2, Zinc finger protein GLI1 (Homo sapiens); experiment: Inhibition of GLI1 transcriptional activity in human A375 cells assessed as downregulation of Cyclin D1 mRNA expression at 5 uM incubated for 48 hrs by qPCR analysis; format: cell-based; conditions: A-375; in short: as §1
[9] = target: T2, Zinc finger protein GLI1 (Homo sapiens); experiment: Inhibition of GLI1 transcriptional activity in human A375 cells assessed as downregulation of PTCH1 mRNA expression at 5 uM incubated for 48 hrs by qPCR analysis; format: cell-based; conditions: A-375; in short: as §1
[10] = target: T2, Zinc finger protein GLI1 (Homo sapiens); experiment: Inhibition of GLI1 transcriptional activity in human A375 cells assessed as downregulation of HIP1 mRNA expression at 5 uM incubated for 48 hrs by qPCR analysis; format: cell-based; conditions: A-375; in short: as §1
[11] = Homo sapiens, Daoy, 72 h, read-out: IC50
[12] = Homo sapiens, A-375, 72 h, read-out: IC50

| SMILES | inhibition [1] | inhibition [5] | IC50 (A-375 [2]; [12]) | IC50 (Daoy; [11]) | further results |
| --- | --- | --- | --- | --- | --- |
| CCOC(=O)c1c(-c2ccccc2)csc1NC(NC(=O)c1cccc(C)c1)C(Cl)(Cl)Cl (centres undefined) | inactive |  |  |  | IC50 (Daoy; daoy): Not Active; IC50 (A-375 [2]; a-375): Not Active |
| CCOC(=O)c1c(-c2ccccc2)csc1NC(NC(=O)CC)C(Cl)(Cl)Cl (centres undefined) | Active | 42% | 4.1 µM | 6 µM | Activity (MCF-10A): Non-Toxic; inhibition [3]: Active; Activity (A-375 [4]): inactive; Activity (A-375 [6]): inactive; inhibition [7]: Active; inhibition [8]: Active; inhibition [9]: Active; inhibition [10]: Active |
| O=C(NC1CCCCC1)c1cnn2c(C(F)F)cc(C3CC3)nc12 | inactive |  |  |  |  |
| CCOC(=O)c1c(-c2ccccc2)csc1NC(NC(=O)c1ccccc1)C(Cl)(Cl)Cl (centres undefined) | Active | 40% | 12 µM | 0.9 µM | Activity (MCF-10A): Non-Toxic; inhibition [3]: Active; inhibition [7]: Active; inhibition [8]: Active; inhibition [9]: Active; inhibition [10]: Active |
| O=C(NC1CCOc2ccccc21)c1cnn2c(C(F)F)cc(C3CC3)nc12 (centres undefined) | inactive |  |  |  | IC50 (Daoy; daoy): Not Active; IC50 (A-375 [2]; a-375): Not Active |
| O=C(NC1CCCc2ccccc21)c1cnn2c(C(F)F)cc(C3CC3)nc12 (centres undefined) | Active | 54% | 5 µM | 7.5 µM |  |
| Cc1cc(C(F)F)n2ncc(C(=O)NC3CC(C)(C)Oc4ccccc43)c2n1 (centres undefined) | inactive | 0% |  |  | IC50 (Daoy; daoy): Not Active; IC50 (A-375 [2]; a-375): Not Active |
| CCOC(=O)c1c(-c2ccccc2)csc1NC(NC(=O)c1ccco1)C(Cl)(Cl)Cl (centres undefined) | Active | 51% | 2.7 µM | 4.3 µM |  |
| O=C(NCc1ccc2c(c1)OCO2)c1cnn2c(C(F)F)cc(C3CC3)nc12 | inactive |  |  |  |  |
| CCOC(=O)c1c(-c2ccccc2)csc1NC(NC(C)=O)C(Cl)(Cl)Cl (centres undefined) | inactive | 38% | 5.1 µM | 2.8 µM |  |
| CCOC(=O)c1c(-c2ccccc2)csc1NC(NC(=O)c1ccccc1C)C(Cl)(Cl)Cl (centres undefined) | inactive |  |  |  | IC50 (Daoy; daoy): Not Active; IC50 (A-375 [2]; a-375): Not Active |
| CCOC(=O)c1c(-c2ccccc2)csc1NC(NC(=O)c1cccc(Cl)c1)C(Cl)(Cl)Cl (centres undefined) | Active | 81% | 6.1 µM | 5.5 µM |  |

More lines, main results first:

| inhibition [1] | inhibition [5] | IC50 (A-375 [2]; [12]) | SMILES | IC50 (Daoy; [11]) | further results |
| --- | --- | --- | --- | --- | --- |
| inactive |  |  | CCOC(=O)c1c(-c2ccccc2)csc1NC(NC(=O)c1ccc(C)cc1)C(Cl)(Cl)Cl (centres undefined) |  | IC50 (Daoy; daoy): Not Active; IC50 (A-375 [2]; a-375): Not Active |
| Active | 78% | 2 µM | CCOC(=O)c1c(-c2ccccc2)csc1NC(NC(=O)c1ccc(Br)cc1)C(Cl)(Cl)Cl (centres undefined) | 3.4 µM |  |
| inactive |  |  | O=C(c1cnn2c(C(F)F)cc(C3CC3)nc12)N(Cc1ccccc1)Cc1ccccc1 |  |  |
| Active | 43% | 2.7 µM | COc1c(O)cc2oc3cc(O)c(CC=C(C)C)c(O)c3c(=O)c2c1CC=C(C)C [MANGOSTIN] | 1.9 µM |  |
| inactive |  |  | O=C(NCCc1ccccc1)c1cnn2c(C(F)F)cc(C3CC3)nc12 |  |  |
| Active | 40% | 2.2 µM | CC1(C)CC(NC(=O)c2cnn3c(C(F)F)cc(C4CC4)nc23)c2ccccc2O1 (centres undefined) | 2.3 µM | Activity (MCF-10A): Non-Toxic; inhibition [3]: Active; inhibition [7]: Active; inhibition [8]: Active; inhibition [9]: Active; inhibition [10]: Active |
| Active | 46% | 0.4 µM | COc1cc(OC)c2c(=O)c(-c3ccc(OCC=C(C)C)c(OCC=C(C)C)c3)coc2c1 | 0.13 µM | inhibition [3]: Active; Activity (A-375 [4]): inactive; Activity (A-375 [6]): inactive; inhibition [7]: Active; inhibition [8]: Active; inhibition [9]: Active; inhibition [10]: Active |
| Active | 74% | 5.2 µM | CCOC(=O)c1c(-c2ccccc2)csc1NC(NC(=O)c1ccc([N+](=O)[O-])cc1)C(Cl)(Cl)Cl (centres undefined) | 3.1 µM |  |
| Active | 66% | 0.6 µM | O=C(NC1CCCc2ccccc21)c1cnn2c(C(F)(F)F)cc(-c3ccco3)nc12 (centres undefined) | 5.7 µM |  |
| inactive | 7% |  | CCOC(=O)c1c(-c2ccccc2)csc1NC(NC(=O)c1cccc2ccccc12)C(Cl)(Cl)Cl (centres undefined) |  | IC50 (Daoy; daoy): Not Active; IC50 (A-375 [2]; a-375): Not Active |
